ChEMBL document CHEMBL1139865 (J Med Chem, 2007)
Blank lines part the entries; values can stand above or below the compound they belong to. The source made the active and inactive calls. No cut-off for these calls is given here.

Key:
Rattus norvegicus [1] = species on record: Rattus norvegicus; test: Increase in plasma insulin level in Wistar fatty rat; assay type: functional, organism-based
In short: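 Female Wistar fatty rats given a benzoate salt, with doses expressed as free base, then an oral glucose load. Plasma immunoreactive insulin read 10 min after the glucose load. Mean and SD, n = 6. Compared with control by one-tailed Williams' or Shirley-Williams' test, p ≤ 0.025.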

Rattus norvegicus [2] = species on record: Rattus norvegicus; test: Improvement in glucose tolerance in Wistar fatty rat; assay type: functional, organism-based
In short: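 Glucose tolerance test in female Wistar fatty rats given the benzoate salt, with doses normalized to free base. Read-outs after an oral glucose load were plasma glucose, the baseline (0 min)-adjusted glucose AUC0–60min, and plasma immunoreactive insulin, including the level at 10 min. Data are mean and SD (n = 6), compared with control by one-tailed Williams'/Shirley-Williams' tests.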

in vitro [3] = settings: rat
in vitro [4] = settings: human
Mus musculus = species on record: Mus musculus; test: Reduction in glucose excursion in mouse after oral glucose tolerance test; assay type: functional, organism-based
[5] = Half life in rat at 1 mg/kg, iv; assay type: ADME, organism-based; set-up: dose 1 mg/kg, route intravenous; settings: in vivo
In short: (§1)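 Rat PK study using the TFA salt. A single iv dose (1 mg/kg) and a separate oral dose (10 mg/kg) were given. Half-life was derived for each route, and CL and Vdss for the iv route. F (%) was calculated from the oral and iv exposure.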

[6] = Clearance in rat at 1 mg/kg, iv and 10 mg/kg, po; assay type: ADME, organism-based; settings: in vivo; in short: as §1
[7] = Half life in rat at 10 mg/kg, po; assay type: ADME, organism-based; set-up: dose 10 mg/kg, route oral; settings: in vivo; in short: as §1
[8] = Volume of distribution at steady state in rat at 1 mg/kg, iv and 10 mg/kg, po; assay type: ADME, organism-based; settings: in vivo, read-out: Vdss; in short: as §1
[9] = AUC in rat at 10 mg/kg, po; assay type: ADME, organism-based; set-up: dose 10 mg/kg, route oral; settings: plasma
In short: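 Rat pharmacokinetics with the test article given as the TFA salt: 1 mg/kg iv and 10 mg/kg oral. Oral AUC comes from plasma concentrations after oral dosing. Half-lives, clearance, Vdss and oral bioavailability are derived from the same iv/oral pair.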

[10] = Clearance in monkey at 1.1 mg/kg, iv and 10 mg/kg, po; assay type: ADME, organism-based, Macaca mulatta; settings: rhesus monkey, in vivo
In short: (§2)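 Monkey PK study using the benzoate salt, dosed at 1.1 mg/kg iv or 10 mg/kg orally. Plasma drug concentrations and plasma DPP-4 inhibition were measured. Parameters derived were iv and oral half-lives, oral AUC, CL, Vdss and F (%).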

[11] = Half life in monkey at 10 mg/kg, po; assay type: ADME, organism-based, Macaca mulatta; set-up: dose 10 mg/kg, route oral; settings: rhesus monkey, in vivo; in short: as §2
[12] = AUC in monkey at 10 mg/kg, po; assay type: ADME, organism-based, Macaca mulatta; set-up: dose 10 mg/kg, route oral; settings: rhesus monkey, plasma; in short: as §2
[13] = Bioavailability in monkey at 1.1 mg/kg, iv and 10 mg/kg, po; assay type: ADME, organism-based, Macaca mulatta; settings: rhesus monkey, in vivo; in short: as §2
[14] = Half life in monkey at 1.1 mg/kg, iv; assay type: ADME, organism-based, Macaca mulatta; set-up: dose 1.1 mg/kg, route intravenous; settings: rhesus monkey, in vivo; in short: as §2
[15] = Volume of distribution at steady state in monkey at 1.1 mg/kg, iv and 10 mg/kg, po; assay type: ADME, organism-based, Macaca mulatta; settings: rhesus monkey, in vivo, read-out: Vdss; in short: as §2
[16] = Bioavailability in dog at 1 mg/kg, iv and 3 mg/kg, po; assay type: ADME, organism-based, Canis lupus familiaris; settings: in vivo
In short: (§3)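 Dog PK study using the HCl salt, dosed at 1 mg/kg iv or 3 mg/kg orally. Plasma drug levels were followed, and plasma DPP-4 activity was tracked alongside them.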

[17] = Half life in dog at 1 mg/kg, iv; assay type: ADME, organism-based, Canis lupus familiaris; set-up: dose 1 mg/kg, route intravenous; settings: in vivo; in short: as §3
[18] = Clearance in dog at 1 mg/kg, iv and 3 mg/kg, po; assay type: ADME, organism-based, Canis lupus familiaris; settings: in vivo; in short: as §3
[19] = Half life in dog at 3 mg/kg, po; assay type: ADME, organism-based, Canis lupus familiaris; set-up: dose 3 mg/kg, route oral; settings: in vivo; in short: as §3
[20] = Volume of distribution at steady state in dog at 1 mg/kg, iv and 3 mg/kg, po; assay type: ADME, organism-based, Canis lupus familiaris; settings: in vivo, read-out: Vdss; in short: as §3
[21] = AUC in dog at 3 mg/kg, po; assay type: ADME, organism-based, Canis lupus familiaris; set-up: dose 3 mg/kg, route oral; settings: plasma; in short: as §3

half-life at 1 µM (in vitro [3]; liver microsomes): 0.567 h
half-life at 1 µM (in vitro [4]; liver microsomes): 1.88 h
Compound: N#Cc1ccccc1Cn1c(N2CCC[C@@H](N)C2)nc2ccc(Br)cc2c1=O

half-life at 1 µM (in vitro [3]; liver microsomes): 0.167 h
half-life at 1 µM (in vitro [4]; liver microsomes): 1.37 h
Compound: COc1ccc2nc(N3CCC[C@@H](N)C3)n(Cc3ccccc3C#N)c(=O)c2c1

half-life at 1 µM (in vitro [3]; liver microsomes): 0.517 h
half-life at 1 µM (in vitro [4]; liver microsomes): > 3.33 h
Compound: N#Cc1ccccc1Cn1c(N2CCC[C@@H](N)C2)nc2ccc(F)cc2c1=O [listing 2 of 2 here]

half-life at 1 µM (in vitro [3]; liver microsomes): 0.667 h
half-life at 1 µM (in vitro [4]; liver microsomes): > 3.33 h
Compound: N#Cc1ccccc1Cn1c(N2CCC[C@@H](N)C2)nc2ccc(Cl)cc2c1=O

half-life at 1 µM (in vitro [3]; microsomes): 0.283 h
half-life at 1 µM (in vitro [4]; microsomes): 1.07 h
Compound: N#Cc1ccccc1Cn1c(N2CCC[C@@H](N)C2)nc2c(Cl)cc(Cl)cc2c1=O

clearance [10]: 0.529 L/h/kg
half-life [11]: 5.66 h
AUC [12]: 16.6 µg·h/mL
bioavailability [13]: 87%
half-life [14]: 5.74 h
Vd [15]: 2.6 L/kg
Compound: Cn1c(=O)cc(N2CCC[C@@H](N)C2)n(Cc2ccccc2C#N)c1=O.O=C(O)c1ccccc1 [ALOGLIPTIN BENZOATE]

bioavailability [16]: 68%
half-life [17]: 2.93 h
clearance [18]: 1.38 L/h/kg
half-life [19]: 3.04 h
Vd [20]: 3.51 L/kg
AUC [21]: 1.61 µg·h/mL
Compound: Cl.Cn1c(=O)cc(N2CCC[C@@H](N)C2)n(Cc2ccccc2C#N)c1=O

half-life at 1 µM (in vitro [3]; microsomes): 0.0417 h
half-life at 1 µM (in vitro [4]; microsomes): > 3.33 h
Compound: N#Cc1ccccc1Cn1c(N2CCC[C@@H](N)C2)nc2ccccc2c1=O

Further lines, the compound ahead of its results:

Compound: Cn1c(=O)cc(N2CCC[C@@H](N)C2)n(Cc2ccccc2C#N)c1=O
Activity (Rattus norvegicus [1]): Active
Activity (Rattus norvegicus [2]): Dose-dependent effect

Compound: N#Cc1ccccc1Cn1c(N2CCC[C@@H](N)C2)nc2cc(N3CCOCC3)c(F)cc2c1=O
half-life at 1 µM (in vitro [3]; liver microsomes): 0.102 h
half-life at 1 µM (in vitro [4]; liver microsomes): 0.55 h

Compound: N#Cc1ccccc1Cn1c(N2CCC[C@@H](N)C2)nc2cccc(F)c2c1=O
half-life at 1 µM (in vitro [3]; microsomes): 0.03 h
half-life at 1 µM (in vitro [4]; microsomes): 2.08 h

Compound: COc1cc2nc(N3CCC[C@@H](N)C3)n(Cc3ccccc3C#N)c(=O)c2cc1OC
half-life at 1 µM (in vitro [3]; liver microsomes): 1.78 h
half-life at 1 µM (in vitro [4]; liver microsomes): 2.43 h

Compound: N#Cc1ccccc1Cn1c(N2CCC[C@@H](N)C2)nc2ccc(F)cc2c1=O [listing 1 of 2 here]
Activity (Mus musculus): Active

Compound: COc1cc2c(=O)n(Cc3ccccc3C#N)c(N3CCC[C@@H](N)C3)nc2cc1F
half-life at 1 µM (in vitro [3]; liver microsomes): 0.583 h
half-life at 1 µM (in vitro [4]; liver microsomes): 2.27 h

Compound: N#Cc1ccccc1Cn1c(N2CCCC(N)C2)nc2c(Cl)cccc2c1=O (configuration not stated)
half-life at 1 µM (in vitro [3]; liver microsomes): 0.0617 h
half-life at 1 µM (in vitro [4]; liver microsomes): 1.33 h

Compound: N#Cc1ccccc1Cn1c(N2CCC[C@@H](N)C2)nc2ccc(F)cc2c1=O.O=C(O)C(F)(F)F
half-life [5]: 2.6 h
clearance [6]: 1.24 L/h/kg
half-life [7]: 2.43 h
Vd [8]: 2.87 L/kg
AUC [9]: 7.56 µg·h/mL
